We go through 14 compounds from ChEMBL document CHEMBL3259534, “Diterpenoids from Croton laui and their cytotoxic and antimicrobial activities” (J Nat Prod, 2014).

Values after ≈ are worked out from the molar mass of the structure shown. Bounds are passed on as bounds.

For orientation: IC50 means the midpoint of a concentration-inhibition curve. Read a high IC50 as weaker potency in that assay. A word on the MIC: it is the least concentration at which growth counts as inhibited. A low value points to inhibition by little substance.

Assay [1] has as its system HL-60. As to the kind of experiment: Cytotoxicity against human HL60 cells after 72 hrs by MTT assay. The assay is classed as functional, cell-based. As to conditions: HL-60, 72 h. The essentials: (§1)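 MTT viability assay on HL-60 human premyelocytic leukemia cells and P-388 murine leukemia cells. Adriamycin was included as the positive control.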
In general terms: Tetrazolium assays rely on reduction of a dye to a coloured formazan, in cell work by metabolically active cells.

The subject of assay [2] is P388. Description: Cytotoxicity against mouse P388 cells after 72 hrs by MTT assay. The assay is classed as functional, cell-based. As to conditions: P388, 72 h. The essentials: as §1
Assay [3] relates to Staphylococcus aureus. Description: Antimicrobial activity against Staphylococcus aureus ATCC 25923 by microdilution method. The assay is classed as functional. The method, boiled down: (§2)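 In vitro antibacterial test by microdilution. Strains were drawn from a panel of Gram-positive and Gram-negative bacteria. Ofloxacin was run as the positive control. The read-out is MIC.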
A general note: Broth dilution looks for growth in wells or tubes with falling amounts of substance.

Assay [4] deals with Staphylococcus epidermidis. As to the kind of experiment: Antimicrobial activity against Staphylococcus epidermidis ATCC 12228 by microdilution method. It counts as functional. The essentials:
as §2

Assay [5] deals with Kocuria rhizophila. As to the kind of experiment: Antimicrobial activity against Micrococcus luteus ATCC 9341 by microdilution method. It counts as functional. The essentials:
as §2

Assay [6] concerns Bacillus subtilis. Description: Antimicrobial activity against Bacillus subtilis CMCC 63501 by microdilution method. The assay is classed as functional.
Assay [7] concerns Escherichia coli. Description: Antimicrobial activity against Escherichia coli ATCC 25922 by microdilution method. The assay is classed as functional. The method, boiled down:
as §2

Assay [8] concerns Shigella flexneri. As to the kind of experiment: Antimicrobial activity against Shigella flexneri ATCC 12022 by microdilution method. The assay is classed as functional. The method, boiled down:
as §2

Assay [9] has as its system Pseudomonas aeruginosa. As to the kind of experiment: Antimicrobial activity against Pseudomonas aeruginosa ATCC 14502 by microdilution method. The assay is classed as functional. The essentials:
as §2

Assay [10] relates to Candida albicans. Description: Antimicrobial activity against Candida albicans ATCC 1600 by agar dilution method. It counts as functional. The method, boiled down: (§3)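 In vitro antifungal test by agar dilution against a panel of yeasts and dermatophytes. Amphotericin B served as the positive control. Activity is reported as MIC.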
In general terms: In agar dilution the substance is mixed into plates at graded concentrations.

The test system of assay [11] is Saccharomyces. Description: Antimicrobial activity against Saccharomyces sake ATCC 26421 by agar dilution method. The assay is classed as functional. The essentials: as §3
Assay [12] has as its system Nannizzia gypsea. Description: Antimicrobial activity against Microsporum gypseum ATCC 14683 by agar dilution method. It counts as functional. The essentials: as §3
In assay [13] the test system is Trichophyton rubrum. Description: Antimicrobial activity against Trichophyton rubrum ATCC 10218 by agar dilution method. The assay is classed as functional. The essentials:
as §3

With `C[C@@H]1CC[C@]2(C)[C@H](CC[C@@H](O)[C@]2(C)O)[C@@]1(C)CCc1ccoc1`, the IC50 in assay [1] and in assay [2] was at least 10 µM throughout. Also, the MIC in assay [3], in [4], in assay [5], in assay [6], in assay [7] and in assay [8] was above 150 µM in each case. For the same compound, the minimal inhibitory concentration (MIC) in [9], in assay [10], in assay [11], in assay [12] and in assay [13] was above 150 µM each time.
As to `C/C(=C\CO)[C@@H]1C[C@@H]2[C@@]3(C)CCCC(C)(C)[C@@H]3C[C@H](O)[C@@]2(C)O1`, the IC50 in assay [1] and in assay [2] was at least 10 µM throughout. The MIC in assay [3], in assay [4], in [5], in [6], in [7] and in [8] was above 150 µM each time. Further, the minimum inhibitory concentration (MIC) in assay [9], in assay [10], in assay [11], in [12] and in assay [13] was above 150 µM in each case.
In the case of `C[C@@H]1CC[C@]2(C)[C@H](CC[C@@H](O)[C@]2(C)O)[C@@]1(C)C[C@H](O)c1ccoc1`, the IC50 in assay [1] and in assay [2] was at least 10 µM each time. Besides, the MIC in [3], in [4], in assay [5], in assay [6], in [7] and in [8] was above 150 µM in each case. Also, the MIC in [9], in [10], in [11], in [12] and in assay [13] was above 150 µM in each case.
Regarding `COC(=O)C1=CCC[C@@H]2[C@]13CC[C@H](C)[C@@]21C[C@H](c2ccoc2)O[C@H]1O[C@@H]3O`, the IC50 in assay [1] and in assay [2] was at least 10 µM throughout. In addition, the MIC in assay [3], in assay [4], in assay [5], in assay [6], in assay [7] and in [8] was above 150 µM throughout. Further, the MIC in assay [9], in assay [10], in assay [11], in assay [12] and in assay [13] was above 150 µM throughout.
For `COC(=O)C1=CCC[C@@H]2[C@]13CC[C@H](C)[C@@]21C[C@H](c2ccoc2)O[C@H]1O[C@H]3O`, the 50% inhibitory concentration (IC50) in [1] and in assay [2] was at least 10 µM each time. Further, the MIC in assay [3], in assay [4], in [5], in [6], in [7] and in [8] was above 150 µM each time. Also, the MIC in assay [9], in [10], in assay [11], in assay [12] and in assay [13] was above 150 µM each time.
In the case of `C=C1C[C@H](OC(C)=O)[C@]23C(C(=O)OC)=CCC[C@H]2[C@]12C[C@H](c1ccoc1)O[C@H]2O[C@@H]3O`, the IC50 in assay [1] and in assay [2] was at least 10 µM throughout. In addition, the MIC in assay [3], in assay [4], in assay [5], in [6], in assay [7] and in assay [8] was above 150 µM in each case. For the same compound, the MIC in assay [9], in assay [10], in assay [11], in assay [12] and in assay [13] was above 150 µM throughout.
Consider `C=C1C[C@H](OC(C)=O)[C@]23C(C(=O)OC)=CCC[C@H]2[C@]12C[C@H](c1ccoc1)O[C@H]2O[C@H]3O`, for which the IC50 in [1] and in assay [2] was at least 10 µM in each case. Further, the MIC in assay [3], in assay [4], in assay [5], in assay [6], in assay [7] and in [8] was above 150 µM throughout. For the same compound, the MIC in assay [9], in [10], in assay [11], in assay [12] and in [13] was above 150 µM throughout.
With `C=C1CC[C@H]2[C@](C)(CO)[C@H](O)CC[C@]2(C)[C@H]1C/C=C(\C)C=O`, the IC50 in [1] and in [2] was at least 10 µM in each case. The MIC in [3], in assay [4], in assay [5], in [6], in assay [7] and in [8] was above 150 µM throughout. Moreover, the minimal inhibitory concentration (MIC) in [9], in [10], in [11], in assay [12] and in assay [13] was above 150 µM in each case.
With `CC1=CCC[C@@H]2[C@@](C)(CCC3=CCOC3)[C@H](C)CC[C@@]12C` (relative stereo), the 50% inhibitory concentration (IC50) in assay [1] and in [2] was at least 10 µM throughout. Further, the MIC in assay [3], in assay [4], in assay [5] and in [6] was 43.4 µM (≈ 12.5 µg/mL) in each case.
Regarding `C[C@@H]1C(=O)CC[C@H]2[C@@]1(C)CC[C@H]1C(=O)O[C@H](c3ccoc3)C[C@]21C` (relative stereo), the IC50 in [1] and in assay [2] was at least 10 µM each time. For the same compound, the MIC in assay [3], in assay [4], in assay [5], in assay [6], in [7] and in assay [8] was above 150 µM in each case. The MIC in assay [9], in assay [10], in [11], in [12] and in [13] was above 150 µM throughout.
Regarding `C=C1[C@H](O)CC[C@@H]2[C@@]3(C)C[C@@H](c4ccoc4)OC(=O)[C@@H]3CC[C@@]12C` (relative stereo), the IC50 in [1] and in assay [2] was at least 10 µM in each case. For the same compound, the MIC in assay [3], in assay [4], in [5], in [6], in assay [7] and in assay [8] was above 150 µM each time. Further, the MIC in assay [9], in assay [10], in assay [11], in [12] and in [13] was above 150 µM in each case.
As to `C=C1CC[C@]23C(C(=O)OC)=CCC[C@H]2[C@]12C[C@H](c1ccoc1)O[C@H]2O[C@H]3O` (relative stereo), the IC50 in [1] and in assay [2] was at least 10 µM each time. Besides, the MIC in [3], in assay [4], in [5], in assay [6], in assay [7] and in [8] was above 150 µM throughout. The MIC in assay [9], in [10], in assay [11], in assay [12] and in assay [13] was above 150 µM in each case.
Turning to `C=C1C[C@@H]2OC(=O)C3=CCC[C@H]4[C@]15C[C@H](c1ccoc1)O[C@H]5OC(=O)[C@]324` (relative stereo), the IC50 in assay [1] is 9.42 µM; in assay [2], 7.45 µM. In addition, the MIC in [3], in assay [4], in assay [5], in assay [6], in assay [7] and in assay [8] was above 150 µM throughout. Moreover, the MIC in [9], in assay [10], in [11], in [12] and in assay [13] was above 150 µM in each case.
Turning to `C=C1CC[C@]23C(C(=O)OC)=CCC[C@H]2[C@]12C[C@H](c1ccoc1)O[C@H]2O[C@@H]3O` (relative stereo), the IC50 in assay [1] and in [2] was at least 10 µM in each case. Further, the minimum inhibitory concentration (MIC) in assay [3], in assay [4], in assay [5], in assay [6], in assay [7] and in assay [8] was above 150 µM each time. Moreover, the MIC in assay [9], in assay [10], in [11], in [12] and in assay [13] was above 150 µM in each case.
